According to ChEMBL document CHEMBL3797175, “Discovery of 6-(difluoro(6-(4-fluorophenyl)-[1,2,4]triazolo[4,3-b][1,2,4]triazin-3-yl)methyl)quinoline as a highly potent and selective c-Met inhibitor” (Eur J Med Chem, 2016):
Active and inactive are the calls of the source. The calls are words filed in the database; no cut-off is given here.

Assays:
[1] = AUC (0 to infinity) in Sprague-Dawley rat at 10 mg/kg, po administered as single dose; type: ADME, organism-based; design: dose 10 mg/kg, route oral, time infinity; conditions: in vivo
[2] = target: Macrophage-stimulating protein receptor (Homo sapiens) (UniProt Q04912); test: Inhibition of recombinant RON (unknown origin) using poly (Glu, Tyr) 4:1 as substrate at 1000 nM incubated for 60 mins by ELISA relative to control
In short: (§1)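 Recombinant tyrosine kinases assayed on wells precoated with poly(Glu,Tyr)4:1 (20 µg/mL). ATP 10 µmol/L in HEPES pH 7.4 buffer with MgCl2, MnCl2, Na3VO4 and DTT; compound in 1% DMSO, 1% DMSO as control. Reaction 60 min at 37 °C. Phosphotyrosine detected with PY99 and HRP anti-mouse, o-phenylenediamine, A490. Inhibition % relative to control; two experiments.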

[3] = Selectivity ratio of IC50 for human NCI-H661 cells to IC50 for human EBC1 cells; type: ADME, cell-based
In short: (§2)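 Both IC50s in each ratio come from one proliferation assay. Cells were seeded and exposed the next day to a range of concentrations for 72 h, then read by SRB or MTT. IC50s were fitted by four-parameter concentration–response, with each concentration at least in triplicate and at least 2 experiments. BaF3/TPR-Met is murine pre-B BaF3 transfected with TPR-MET and puromycin-selected.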

[4] = Antiproliferative activity against human SMMC7721 cells after 72 hrs by SRB or MTT assay; type: functional, cell-based; conditions: SMMC-7721, 72 h
In short: (§3)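 Cells seeded, exposed next day to a range of concentrations for 72 h. Growth read by sulforhodamine B or MTT. IC50 from four-parameter concentration-response fit. Each concentration tested at least in triplicate, with at least 2 experiments.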

[5] = Antiproliferative activity against human Calu3 cells after 72 hrs by SRB or MTT assay; type: functional, cell-based; conditions: Calu-3, 72 h; in short: as §3
[6] = Selectivity ratio of IC50 for human SNU16 cells to IC50 for mouse BAF3 cells expressing TPR-MET; type: ADME, cell-based
[7] = target: TPR/MET fusion protein (Mus musculus) (UniProt P16056+F6ZDS4); test: Inhibition of TPR-MET in mouse BAF3 cells assessed as reduction in ERK phosphorylation at Threonine 202 at 10 nM after 1 hr by Western blot analysis; type: cell-based
In short: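 BaF3 stably expressing TPR-MET (puromycin-selected), grown with IL-3-conditioned medium. Treated 1 h at 37 °C, lysed in SDS sample buffer. 10% SDS-PAGE and immunoblot for phospho-c-Met, phospho-ERK1/2, phospho-AKT and totals; ECL detection.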

[8] = Selectivity ratio of IC50 for human SGC7901 cells to IC50 for human EBC1 cells; type: ADME, cell-based; conditions: sgc-7901
In short: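 Each cell line was seeded in 96-well plates, then exposed the next day to a range of compound concentrations for 72 h. Growth was read by SRB or MTT assay, and IC50 was fitted by a four-parameter concentration-response curve. Each concentration was run at least in triplicate, in at least 2 experiments. BaF3/TPR-Met are murine pre-B BaF3 cells transfected with TPR-MET cDNA and selected in puromycin.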

[9] = target: Proto-oncogene tyrosine-protein kinase receptor Ret (Homo sapiens) (UniProt P07949); test: Inhibition of recombinant RET (unknown origin) using poly (Glu, Tyr) 4:1 as substrate at 1000 nM incubated for 60 mins by ELISA relative to control; in short: as §1
[10] = Tmax in Sprague-Dawley rat at 10 mg/kg, po administered as single dose; type: ADME, organism-based; conditions: in vivo
In short: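 Male Sprague-Dawley rats (n=3), single dose. IV 2 mg/kg in 1% DMA/9% Cremophor/90% saline; PO 10 mg/kg in 0.5% CMC-Na. For one compound, IV 10 mg/kg in DMSO/Tween 80/PEG40 and PO 10 mg/kg in 10% DMSO/5% Tween 80/85% saline.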

[11] = Selectivity ratio of IC50 for human MGC803 cells to IC50 for mouse BAF3 cells expressing TPR-MET; type: ADME, cell-based; in short: as §2
[12] = target: T1, Hepatocyte growth factor receptor (Homo sapiens, UniProt P08581); test: Inhibition of c-Met in human NCI-H441 cells assessed as inhibition of HGF-induced cell migration after 24 hrs by crystal violet staining based microscopic analysis
In short: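 NCI-H441 cells, 1.5×10^5 in serum-free medium, placed in upper Transwell chamber (8 µm pores; Matrigel-coated for invasion). Lower chamber serum-free medium ± HGF 100 ng/mL, with compound. After 24 h at 37 °C, non-migrated cells removed. Traversed cells stained with 0.1% crystal violet 15 min and imaged in 5 fields per filter. Three independent experiments.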

[13] = target: T1, Hepatocyte growth factor receptor; test: Inhibition of c-Met in HGF stimulated human U87MG cells assessed as reduction in AKT phosphorylation at Serine 473 at 10 nM after 1 hr by Western blot analysis; type: cell-based; conditions: U-87MG ATCC
In short: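 U87MG cells serum-starved 24 h, treated 1 h at 37 °C, then stimulated with HGF 100 ng/mL for 15 min. Lysed in SDS buffer, run on 10% SDS-PAGE and immunoblotted for phospho-ERK1/2 and phospho-AKT; ECL detection.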

[14] = Selectivity ratio of IC50 for human NCI-HCC827 cells to IC50 for human MKN45 cells; type: ADME, cell-based; conditions: mkn-45; in short: as §2
[15] = target: Proto-oncogene tyrosine-protein kinase ROS (Homo sapiens) (UniProt P08922); test: Inhibition of recombinant ROS1 (unknown origin) using poly (Glu, Tyr) 4:1 as substrate at 1000 nM incubated for 60 mins by ELISA relative to control; in short: as §1
MKN-45 = test: Antitumor activity against human MKN45 cells xenografted in po dosed athymic nude mouse assessed as tumor growth inhibition administered bid for 21 days measured twice a week during compound dosing; type: functional, organism-based
In short: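 Nude mice bearing s.c. tumours. Cells were first grown s.c. to 700–800 mm³, then 1.5 mm³ fragments were transplanted s.c. into the right flank. Mice were randomised at 100–200 mm³ (n=6 treated, n=12 vehicle) and dosed orally twice daily for 21 days. Caliper measurement twice weekly; TV = length×width²/2. TGI taken on the final day versus vehicle; Student's t test.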

[16] = Antiproliferative activity against human HCT116 cells after 72 hrs by SRB or MTT assay; type: functional, cell-based; conditions: HCT-116, 72 h; in short: as §3
[17] = Clearance in Sprague-Dawley rat at 2 mg/kg, iv administered as single dose; type: ADME, organism-based; conditions: in vivo
In short: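 Male Sprague Dawley rats (n=3), single dose. iv 2 mg/kg in 1% DMA/9% Cremophor/90% saline. po 10 mg/kg in 0.5% CMC-Na. Where iv was 10 mg/kg: 10% DMSO/10% Tween 80/80% (40% PEG40); po in that case in 10% DMSO/5% Tween 80/85% saline.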

NCI-H661 = test: Antiproliferative activity against human NCI-H661 cells after 72 hrs by SRB or MTT assay; type: functional, cell-based; conditions: NCI-H661, 72 h; in short: as §3
AGS = test: Antiproliferative activity against human AGS cells after 72 hrs by SRB or MTT assay; type: functional, cell-based; in short: as §3
[18] = target: Tyrosine-protein kinase ABL1 (Homo sapiens) (UniProt P00519); test: Inhibition of recombinant ABL (unknown origin) using poly (Glu, Tyr) 4:1 as substrate at 1000 nM incubated for 60 mins by ELISA relative to control; in short: as §1
Tyrosine-protein kinase ABL1 (Homo sapiens), sequence (P00519 whole entry): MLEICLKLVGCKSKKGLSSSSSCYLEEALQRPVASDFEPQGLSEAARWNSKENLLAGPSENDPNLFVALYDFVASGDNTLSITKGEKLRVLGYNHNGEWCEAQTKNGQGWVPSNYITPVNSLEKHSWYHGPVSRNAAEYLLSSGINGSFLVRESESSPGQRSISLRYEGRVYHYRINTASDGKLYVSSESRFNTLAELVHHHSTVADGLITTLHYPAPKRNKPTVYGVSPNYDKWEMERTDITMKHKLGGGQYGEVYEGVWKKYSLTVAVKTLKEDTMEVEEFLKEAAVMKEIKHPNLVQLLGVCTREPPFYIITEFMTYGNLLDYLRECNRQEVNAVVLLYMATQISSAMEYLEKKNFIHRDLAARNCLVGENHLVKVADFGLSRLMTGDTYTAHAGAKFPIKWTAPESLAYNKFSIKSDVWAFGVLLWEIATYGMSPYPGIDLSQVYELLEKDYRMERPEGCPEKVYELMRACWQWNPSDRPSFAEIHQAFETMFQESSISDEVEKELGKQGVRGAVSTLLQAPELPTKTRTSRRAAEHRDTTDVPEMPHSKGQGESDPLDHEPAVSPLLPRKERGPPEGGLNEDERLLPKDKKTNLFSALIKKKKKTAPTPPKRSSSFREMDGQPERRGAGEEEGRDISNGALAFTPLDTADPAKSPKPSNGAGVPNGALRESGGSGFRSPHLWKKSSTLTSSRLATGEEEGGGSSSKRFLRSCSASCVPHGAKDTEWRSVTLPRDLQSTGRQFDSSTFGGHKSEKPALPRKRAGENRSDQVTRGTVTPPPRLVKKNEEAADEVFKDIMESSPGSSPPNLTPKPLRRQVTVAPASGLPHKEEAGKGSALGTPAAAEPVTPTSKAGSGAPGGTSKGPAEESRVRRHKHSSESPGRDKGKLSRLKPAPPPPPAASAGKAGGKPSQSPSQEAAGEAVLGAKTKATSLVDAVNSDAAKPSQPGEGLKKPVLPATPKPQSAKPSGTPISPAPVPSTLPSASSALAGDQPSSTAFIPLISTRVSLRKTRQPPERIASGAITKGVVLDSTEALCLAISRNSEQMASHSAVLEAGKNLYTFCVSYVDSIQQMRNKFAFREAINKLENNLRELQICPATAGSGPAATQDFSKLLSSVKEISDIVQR

T1 sequence (P08581 whole entry): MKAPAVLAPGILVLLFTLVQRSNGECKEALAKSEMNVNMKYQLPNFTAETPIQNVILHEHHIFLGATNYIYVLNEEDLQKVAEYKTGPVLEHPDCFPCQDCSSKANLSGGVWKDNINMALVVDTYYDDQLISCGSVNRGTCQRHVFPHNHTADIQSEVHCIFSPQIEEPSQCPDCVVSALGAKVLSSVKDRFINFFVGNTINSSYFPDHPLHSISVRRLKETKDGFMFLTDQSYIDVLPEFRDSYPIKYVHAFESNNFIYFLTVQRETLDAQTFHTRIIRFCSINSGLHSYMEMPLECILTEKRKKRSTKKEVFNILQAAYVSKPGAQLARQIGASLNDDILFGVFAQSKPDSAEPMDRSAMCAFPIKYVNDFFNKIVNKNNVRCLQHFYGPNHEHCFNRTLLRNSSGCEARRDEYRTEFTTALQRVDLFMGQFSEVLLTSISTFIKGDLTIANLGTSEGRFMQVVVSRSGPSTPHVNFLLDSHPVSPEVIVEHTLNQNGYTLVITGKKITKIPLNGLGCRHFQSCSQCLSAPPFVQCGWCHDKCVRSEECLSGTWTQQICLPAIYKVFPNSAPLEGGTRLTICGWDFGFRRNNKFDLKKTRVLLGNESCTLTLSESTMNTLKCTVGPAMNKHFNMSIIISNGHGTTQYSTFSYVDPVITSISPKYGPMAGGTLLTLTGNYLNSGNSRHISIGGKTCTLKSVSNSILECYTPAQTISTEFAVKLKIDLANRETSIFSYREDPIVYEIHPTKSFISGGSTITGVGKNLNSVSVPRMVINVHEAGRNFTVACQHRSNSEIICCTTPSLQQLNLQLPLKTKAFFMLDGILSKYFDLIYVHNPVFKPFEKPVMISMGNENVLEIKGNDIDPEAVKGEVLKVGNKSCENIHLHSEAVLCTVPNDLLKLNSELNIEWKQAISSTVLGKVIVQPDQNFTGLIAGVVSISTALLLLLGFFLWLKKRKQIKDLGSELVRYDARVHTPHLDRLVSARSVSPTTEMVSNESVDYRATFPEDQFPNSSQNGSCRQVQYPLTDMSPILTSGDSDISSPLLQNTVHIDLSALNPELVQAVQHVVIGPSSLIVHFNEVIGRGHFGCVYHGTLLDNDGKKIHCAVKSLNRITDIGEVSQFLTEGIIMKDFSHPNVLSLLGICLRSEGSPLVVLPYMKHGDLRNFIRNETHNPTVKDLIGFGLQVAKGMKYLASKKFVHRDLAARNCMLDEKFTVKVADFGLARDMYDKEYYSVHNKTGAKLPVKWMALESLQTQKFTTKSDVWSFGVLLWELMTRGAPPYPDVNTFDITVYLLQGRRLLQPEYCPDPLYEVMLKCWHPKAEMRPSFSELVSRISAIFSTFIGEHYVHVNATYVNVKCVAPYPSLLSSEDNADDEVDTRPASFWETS
Proto-oncogene tyrosine-protein kinase ROS (Homo sapiens), sequence (P08922 whole entry): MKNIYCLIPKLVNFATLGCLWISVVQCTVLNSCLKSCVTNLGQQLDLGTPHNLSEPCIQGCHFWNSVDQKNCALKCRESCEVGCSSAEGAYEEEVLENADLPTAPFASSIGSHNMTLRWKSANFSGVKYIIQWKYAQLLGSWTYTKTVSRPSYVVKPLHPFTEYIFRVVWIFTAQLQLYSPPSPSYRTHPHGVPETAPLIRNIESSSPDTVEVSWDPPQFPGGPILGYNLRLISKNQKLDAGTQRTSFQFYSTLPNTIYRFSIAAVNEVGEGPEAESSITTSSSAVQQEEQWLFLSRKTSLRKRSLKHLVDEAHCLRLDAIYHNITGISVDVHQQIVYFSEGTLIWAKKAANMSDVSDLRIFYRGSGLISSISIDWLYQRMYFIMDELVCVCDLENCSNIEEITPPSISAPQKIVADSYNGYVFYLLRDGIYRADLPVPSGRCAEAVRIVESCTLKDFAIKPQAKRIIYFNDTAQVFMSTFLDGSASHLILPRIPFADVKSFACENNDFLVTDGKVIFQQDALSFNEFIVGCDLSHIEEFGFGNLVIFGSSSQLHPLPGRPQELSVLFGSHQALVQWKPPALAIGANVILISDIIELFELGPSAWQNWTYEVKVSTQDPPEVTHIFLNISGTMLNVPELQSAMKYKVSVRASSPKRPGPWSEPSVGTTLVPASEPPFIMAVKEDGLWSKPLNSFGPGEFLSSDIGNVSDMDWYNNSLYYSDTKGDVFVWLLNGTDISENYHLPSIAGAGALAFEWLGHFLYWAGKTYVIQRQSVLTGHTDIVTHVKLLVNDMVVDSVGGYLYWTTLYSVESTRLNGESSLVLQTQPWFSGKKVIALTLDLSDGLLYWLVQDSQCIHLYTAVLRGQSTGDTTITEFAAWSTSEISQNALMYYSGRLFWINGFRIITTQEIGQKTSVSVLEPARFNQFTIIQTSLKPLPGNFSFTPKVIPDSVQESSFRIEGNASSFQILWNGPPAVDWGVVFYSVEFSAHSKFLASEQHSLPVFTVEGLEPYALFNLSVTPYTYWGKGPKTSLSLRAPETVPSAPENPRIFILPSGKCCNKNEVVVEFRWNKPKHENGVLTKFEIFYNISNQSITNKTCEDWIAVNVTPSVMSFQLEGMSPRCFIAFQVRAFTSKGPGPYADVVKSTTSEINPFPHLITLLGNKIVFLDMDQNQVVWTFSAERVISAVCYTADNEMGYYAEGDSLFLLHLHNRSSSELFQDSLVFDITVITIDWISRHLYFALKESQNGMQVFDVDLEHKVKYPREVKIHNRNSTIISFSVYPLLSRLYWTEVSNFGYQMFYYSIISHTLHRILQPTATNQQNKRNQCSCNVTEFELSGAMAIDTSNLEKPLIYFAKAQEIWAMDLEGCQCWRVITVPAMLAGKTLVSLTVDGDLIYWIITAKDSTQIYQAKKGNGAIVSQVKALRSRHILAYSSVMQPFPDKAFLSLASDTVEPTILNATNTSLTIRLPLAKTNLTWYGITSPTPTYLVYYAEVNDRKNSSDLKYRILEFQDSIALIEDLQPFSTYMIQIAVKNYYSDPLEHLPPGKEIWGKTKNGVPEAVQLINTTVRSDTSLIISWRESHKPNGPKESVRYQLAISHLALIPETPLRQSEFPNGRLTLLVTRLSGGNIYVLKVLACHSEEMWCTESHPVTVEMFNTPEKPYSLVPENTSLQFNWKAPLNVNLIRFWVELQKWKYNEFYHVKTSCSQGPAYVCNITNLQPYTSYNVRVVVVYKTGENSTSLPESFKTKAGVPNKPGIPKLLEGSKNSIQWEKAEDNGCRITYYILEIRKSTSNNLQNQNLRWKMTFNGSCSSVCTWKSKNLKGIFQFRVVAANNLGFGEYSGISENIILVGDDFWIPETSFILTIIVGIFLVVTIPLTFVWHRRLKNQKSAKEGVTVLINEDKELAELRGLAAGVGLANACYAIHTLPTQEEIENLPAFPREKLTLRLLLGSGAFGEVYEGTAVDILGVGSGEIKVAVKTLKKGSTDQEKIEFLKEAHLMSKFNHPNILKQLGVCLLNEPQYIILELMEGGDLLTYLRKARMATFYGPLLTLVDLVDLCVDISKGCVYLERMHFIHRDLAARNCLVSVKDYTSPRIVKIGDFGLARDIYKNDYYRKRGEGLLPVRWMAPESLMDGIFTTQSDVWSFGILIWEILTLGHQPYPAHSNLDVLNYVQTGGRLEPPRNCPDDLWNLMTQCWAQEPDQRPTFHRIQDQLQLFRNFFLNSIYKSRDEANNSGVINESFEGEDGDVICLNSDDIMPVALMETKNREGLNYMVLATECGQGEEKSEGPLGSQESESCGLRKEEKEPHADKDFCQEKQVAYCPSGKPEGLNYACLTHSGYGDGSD

Question: Which AUC(0-inf) [1] does the source give for `Fc1ccc(-c2cnc3nnc(C(F)(F)c4ccc5ncccc5c4)n3n2)cc1` here?
Answer: Its AUC(0-inf) is 2380 ng·h/mL.

Question: And the inhibition [2]?
Answer: The inhibition was 33.9%.

Question: And the “Ratio IC50” value [3]?
Answer: Its value is 10000.

Question: What about the IC50 [4] of the same compound?
Answer: The IC50 was over 10 µM.

Question: And the IC50 [5]?
Answer: The IC50 was over 10 µM.

Question: And the “Ratio IC50” value [6]?
Answer: The value was 10000.

Question: And the inhibition [7]?
Answer: The inhibition was “Active”.

Question: And the Ratio IC50 [8]?
Answer: The Ratio IC50 was over 10000.

Question: And the inhibition [9]?
Answer: The inhibition was 29.9%.

Question: What about the Tmax [10] of the same compound?
Answer: Its Tmax is 1 h.

Question: What about the Ratio IC50 [11] of the same compound?
Answer: The Ratio IC50 was over 10000.

Question: And the inhibition [12]?
Answer: Its inhibition is “Dose-dependent effect”.

Question: And the inhibition [13]?
Answer: The inhibition was “Active”.

Question: And the “Ratio IC50” value [14]?
Answer: The value was 10000.

Question: What about the inhibition [15] of the same compound?
Answer: Its inhibition is 10.6%.

Question: What about the TGI (MKN-45) of the same compound?
Answer: The TGI was “Dose-dependent effect”.

Question: What about the IC50 [16] of the same compound?
Answer: Its IC50 is over 10 µM.

Question: What about the clearance [17] of the same compound?
Answer: Its clearance is 47.2 mL/min/kg.

Question: And the IC50 (NCI-H661)?
Answer: Its IC50 is over 10 µM.

Question: What about the IC50 (AGS) of the same compound?
Answer: Its IC50 is over 10 µM.

Question: And the inhibition [18]?
Answer: The inhibition was 14.9%.
